IC50 data for one compound are collected here from BindingDB's records for doi:10.1021/jm300138g (Neuraxon, 2012).

One may read the IC50 as the concentration that gives 50% inhibition. The low end stands for higher potency, the high end for lower potency.

This assay addresses Sodium-dependent noradrenaline transporter (Homo sapiens, UniProt P23975). Nature of the assay: Displacement of [3H]nisoxetine from human NET expressed in CHO cells after 120 mins by scintillation counting. In a few lines: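 Membranes from hNET-transfected CHO cells (20 μg protein) incubated 120 min at 4 °C with 1 nM [3H]nisoxetine in 50 mM Tris-HCl pH 7.4, 120 mM NaCl, 5 mM KCl. Nonspecific binding defined with 1 μM desipramine. Filtered on PEI-soaked GF/B and counted.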

Molecules are shown by their SMILES.

Chain of Sodium-dependent noradrenaline transporter (P23975 whole entry): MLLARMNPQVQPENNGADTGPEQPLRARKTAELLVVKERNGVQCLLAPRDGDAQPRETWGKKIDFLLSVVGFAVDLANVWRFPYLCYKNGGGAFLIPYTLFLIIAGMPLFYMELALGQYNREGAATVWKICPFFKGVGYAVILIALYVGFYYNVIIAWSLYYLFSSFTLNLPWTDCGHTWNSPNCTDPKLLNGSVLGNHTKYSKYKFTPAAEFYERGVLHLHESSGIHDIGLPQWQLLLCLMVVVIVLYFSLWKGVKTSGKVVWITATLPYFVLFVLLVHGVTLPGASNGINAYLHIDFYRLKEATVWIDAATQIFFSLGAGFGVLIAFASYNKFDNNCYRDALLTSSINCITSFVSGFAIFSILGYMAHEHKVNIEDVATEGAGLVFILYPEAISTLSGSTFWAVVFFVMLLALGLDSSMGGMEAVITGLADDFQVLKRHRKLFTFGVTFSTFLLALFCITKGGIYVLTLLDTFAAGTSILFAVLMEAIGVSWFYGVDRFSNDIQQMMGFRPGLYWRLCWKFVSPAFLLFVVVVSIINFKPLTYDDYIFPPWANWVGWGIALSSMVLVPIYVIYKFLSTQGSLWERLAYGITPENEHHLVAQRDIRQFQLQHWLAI

For `CN(C)C1CC=C(c2c[nH]c3ccc(N=C(N)c4cccs4)cc23)CC1` (stereo unspecified), the IC50 was determined as 550 nM.
